Measured values taken from ChEMBL document CHEMBL4138242, “Synthesis and antibacterial evaluation of novel cationic chalcone derivatives possessing broad spectrum antibacterial activity” (Eur J Med Chem, 2018).
Active and inactive are the calls of the source. No cut-off for these calls is given here.

Experiments:
Staphylococcus aureus [1] = test: Antibacterial activity against Staphylococcus aureus ATCC 29213 after 16 to 20 hrs by broth microdilution method; assay type: functional
In short: (§1)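 Broth microdilution per CLSI. Bacteria grown 4-6 h (about 10⁸ CFU/mL), then diluted to about 10⁶ CFU/mL. Medium: Mueller-Hinton broth, except Luria-Bertani broth for E. coli. Compounds in sterile water, twofold series 256-0.5 µg/mL, mixed 1:1 with inoculum, 37 °C for 16-20 h. MIC is the lowest concentration without visible growth. Duplicate wells; experiment repeated at least twice.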

Enterococcus faecalis = test: Antibacterial activity against Enterococcus faecalis ATCC 29212 after 16 to 20 hrs by broth microdilution method; assay type: functional; in short: as §1
Escherichia coli [2] = test: Antibacterial activity against Escherichia coli ATCC 25922 after 16 to 20 hrs by broth microdilution method; assay type: functional; in short: as §1
Salmonella enterica = test: Antibacterial activity against Salmonella enterica ATCC 13076 after 16 to 20 hrs by broth microdilution method; assay type: functional; in short: as §1
[3] = Hemolytic activity in sheep RBC after 1 hr; assay type: ADME, cell-based, Ovis aries, Erythrocyte; conditions: sheep red blood cells (erythrocytes)
In short: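 Sheep red blood cells (150 µL suspension) mixed with 50 µL of compound dilutions (5120-10 µg/mL), 1 h at 37 °C, then centrifuged. Supernatant read at 540 nm. Percent hemolysis calculated relative to RBC-only control (0%) and 0.1% Triton X-100 (100%).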

Staphylococcus aureus [4] = test: Antibacterial activity against methicillin-resistant Staphylococcus aureus clinical isolate 1105183 cono7 after 16 to 20 hrs by broth microdilution method; assay type: functional
In short: (§2)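 CLSI broth microdilution in Mueller-Hinton broth. A 4-6 h culture was diluted to about 10⁶ CFU/mL and mixed 1:1 with compound dilutions prepared at 256 to 0.5 µg/mL from aqueous stocks. Plates were incubated at 37 °C for 16-20 h and read visually for MIC. Each concentration was run in duplicate, and the experiment was repeated at least twice. Vancomycin and meropenem were comparators.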

Staphylococcus aureus [5] = test: Antibacterial activity against methicillin-resistant Staphylococcus aureus clinical isolate 20130911034sau after 16 to 20 hrs by broth microdilution method; assay type: functional; in short: as §2
Staphylococcus aureus [6] = test: Antibacterial activity against methicillin-resistant Staphylococcus aureus clinical isolate 0831010 after 16 to 20 hrs by broth microdilution method; assay type: functional; in short: as §2
Staphylococcus aureus [7] = test: Antibacterial activity against methicillin-resistant Staphylococcus aureus clinical isolate 1104060 after 16 to 20 hrs by broth microdilution method; assay type: functional; in short: as §2
Staphylococcus aureus [8] = test: Antibacterial activity against methicillin-resistant Staphylococcus aureus clinical isolate 20131012632sau after 16 to 20 hrs by broth microdilution method; assay type: functional; in short: as §2
Staphylococcus aureus [9] = test: Antibacterial activity against methicillin-resistant Staphylococcus aureus clinical isolate 1207007 after 16 to 20 hrs by broth microdilution method; assay type: functional; in short: as §2
Staphylococcus aureus [10] = test: Antibacterial activity against methicillin-resistant Staphylococcus aureus clinical isolate 1-may after 16 to 20 hrs by broth microdilution method; assay type: functional; in short: as §2
Staphylococcus aureus [11] = test: Antibacterial activity against methicillin-resistant Staphylococcus aureus clinical isolate 0906202 after 16 to 20 hrs by broth microdilution method; assay type: functional; in short: as §2
Staphylococcus aureus [12] = test: Antibacterial activity against methicillin-resistant Staphylococcus aureus clinical isolate 1208143 after 16 to 20 hrs by broth microdilution method; assay type: functional; in short: as §2
Klebsiella pneumoniae [13] = test: Antibacterial activity against drug-resistant carbapenemase producing Klebsiella pneumoniae clinical isolate KP-14-8 after 16 to 20 hrs by broth microdilution method; assay type: functional; in short: as §2
Klebsiella pneumoniae [14] = test: Antibacterial activity against drug-resistant carbapenemase producing Klebsiella pneumoniae clinical isolate KP-13-45 after 16 to 20 hrs by broth microdilution method; assay type: functional; in short: as §2
Klebsiella pneumoniae [15] = test: Antibacterial activity against drug-resistant carbapenemase producing Klebsiella pneumoniae clinical isolate KP-14-3 after 16 to 20 hrs by broth microdilution method; assay type: functional; in short: as §2
Klebsiella pneumoniae [16] = test: Antibacterial activity against drug-resistant carbapenemase producing Klebsiella pneumoniae clinical isolate KP-14-1 after 16 to 20 hrs by broth microdilution method; assay type: functional; in short: as §2
Klebsiella pneumoniae [17] = test: Antibacterial activity against drug-resistant carbapenemase producing Klebsiella pneumoniae clinical isolate KP-14-4 after 16 to 20 hrs by broth microdilution method; assay type: functional; in short: as §2
Klebsiella pneumoniae [18] = test: Antibacterial activity against drug-resistant carbapenemase producing Klebsiella pneumoniae clinical isolate KP-13-54 after 16 to 20 hrs by broth microdilution method; assay type: functional; in short: as §2
Klebsiella pneumoniae [19] = test: Antibacterial activity against drug-resistant carbapenemase producing Klebsiella pneumoniae clinical isolate KP-14-2 after 16 to 20 hrs by broth microdilution method; assay type: functional; in short: as §2
Klebsiella pneumoniae [20] = test: Antibacterial activity against drug-resistant carbapenemase producing Klebsiella pneumoniae clinical isolate EC-13-23 after 16 to 20 hrs by broth microdilution method; assay type: functional; in short: as §2
Klebsiella pneumoniae [21] = test: Antibacterial activity against drug-resistant carbapenemase producing Klebsiella pneumoniae clinical isolate KP-14-5 after 16 to 20 hrs by broth microdilution method; assay type: functional; in short: as §2
Klebsiella pneumoniae [22] = test: Antibacterial activity against drug-resistant carbapenemase producing Klebsiella pneumoniae clinical isolate KP-13-55 after 16 to 20 hrs by broth microdilution method; assay type: functional; in short: as §2
Klebsiella pneumoniae [23] = test: Antibacterial activity against drug-resistant carbapenemase producing Klebsiella pneumoniae clinical isolate KP-14-45 after 16 to 20 hrs by broth microdilution method; assay type: functional; in short: as §2
Klebsiella pneumoniae [24] = test: Antibacterial activity against drug-resistant carbapenemase producing Klebsiella pneumoniae clinical isolate KP-14-18 after 16 to 20 hrs by broth microdilution method; assay type: functional; in short: as §2
Escherichia coli [25] = test: Antibacterial activity against drug-resistant NDM1 producing Escherichia coli clinical isolate EC-13-49 after 16 to 20 hrs by broth microdilution method; assay type: functional; in short: as §2
Escherichia coli [26] = test: Antibacterial activity against drug-resistant NDM1 producing Escherichia coli clinical isolate Ecl-14-58 after 16 to 20 hrs by broth microdilution method; assay type: functional; in short: as §2
Escherichia coli [27] = test: Antibacterial activity against drug-resistant NDM1 producing Escherichia coli clinical isolate KP-13-58 after 16 to 20 hrs by broth microdilution method; assay type: functional; in short: as §2
Escherichia coli [28] = test: Antibacterial activity against drug-resistant NDM1 producing Escherichia coli clinical isolate Ecl-13-62 after 16 to 20 hrs by broth microdilution method; assay type: functional; in short: as §2
Escherichia coli [29] = test: Antibacterial activity against drug-resistant NDM1 producing Escherichia coli clinical isolate EC-14-54 after 16 to 20 hrs by broth microdilution method; assay type: functional; in short: as §2
Escherichia coli [30] = test: Antibacterial activity against drug-resistant NDM1 producing Escherichia coli clinical isolate Ecl-14-59 after 16 to 20 hrs by broth microdilution method; assay type: functional; in short: as §2
Escherichia coli [31] = test: Antibacterial activity against drug-resistant NDM1 producing Escherichia coli clinical isolate EA-14-61 after 16 to 20 hrs by broth microdilution method; assay type: functional; in short: as §2
Escherichia coli [32] = test: Antibacterial activity against drug-resistant NDM1 producing Escherichia coli clinical isolate Ecl-14-56 after 16 to 20 hrs by broth microdilution method; assay type: functional; in short: as §2
Escherichia coli [33] = test: Antibacterial activity against drug-resistant NDM1 producing Escherichia coli clinical isolate 1460 after 16 to 20 hrs by broth microdilution method; assay type: functional; in short: as §2
Escherichia coli [34] = test: Antibacterial activity against drug-resistant NDM1 producing Escherichia coli clinical isolate SM-15-84 after 16 to 20 hrs by broth microdilution method; assay type: functional; in short: as §2
Escherichia coli [35] = test: Antibacterial activity against drug-resistant NDM1 producing Escherichia coli clinical isolate CF-15-61 after 16 to 20 hrs by broth microdilution method; assay type: functional; in short: as §2
Escherichia coli [36] = test: Antibacterial activity against drug-resistant NDM1 producing Escherichia coli clinical isolate CF-13-61 after 16 to 20 hrs by broth microdilution method; assay type: functional; in short: as §2
Staphylococcus aureus [37] = test: Induction of cytoplasmic membrane depolarization in Staphylococcus aureus ATCC 29213 at 10 to 20 ug/ml measured every 2 mins for 12 mins by DiSC35 dye-based fluorescence assay; assay type: functional, organism-based
In short: (§3)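 Mid-log cells (~10⁸ CFU/mL) were suspended in PBS (S. aureus) or HEPES/glucose/KCl with EDTA (E. coli). They were preloaded with DiSC3(5) for 30 min (S. aureus) or 40 min (E. coli), and baseline fluorescence was read for 8 min. Compound was added to 20 µg/mL final, and fluorescence (ex 622/em 670 nm) was read every 2 min for 12 min. Water served as control.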

Escherichia coli [38] = test: Induction of cytoplasmic membrane depolarization in Escherichia coli ATCC 25922 at 10 to 20 ug/ml measured every 2 mins for 12 mins by DiSC35 dye-based fluorescence assay; assay type: functional, organism-based; in short: as §3
Staphylococcus aureus [39] = test: Induction of inner membrane permeabilization in Staphylococcus aureus ATCC 29213 at 10 to 20 ug/ml measured every 2 mins for 12 mins by propidium iodide staining-based fluorescence assay; assay type: functional, organism-based
In short: (§4)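 Mid-log cells (~10⁸ CFU/mL) were suspended in PBS (S. aureus) or HEPES/glucose/KCl (E. coli). They were preincubated with propidium iodide for 30 min (S. aureus) or 40 min (E. coli), and baseline fluorescence was read for 8 min. Compound was added to 20 µg/mL final, and fluorescence (ex 535/em 617 nm) was read every 2 min for 12 min.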

Escherichia coli [40] = test: Induction of inner membrane permeabilization in Escherichia coli ATCC 25922 at 10 to 20 ug/ml measured every 2 mins for 12 mins by propidium iodide staining-based fluorescence assay; assay type: functional, organism-based; in short: as §4

CCCCCCCC[N+](C)(C)CC(=O)Nc1ccc(C(=O)/C=C/c2ccc3ccccc3c2)cc1.[Cl-]
MIC (Staphylococcus aureus [1]): 2 µg/mL
MIC (Enterococcus faecalis): 2 µg/mL
MIC (Escherichia coli [2]): 8 µg/mL
MIC (Salmonella enterica): 8 µg/mL
HC50 at 1 h [3]: 374 µg/mL
MIC (Staphylococcus aureus [4]): 1 µg/mL
MIC (Staphylococcus aureus [5]): 1 µg/mL
MIC (Staphylococcus aureus [6]): 1 µg/mL
MIC (Staphylococcus aureus [7]): 16 µg/mL
MIC (Staphylococcus aureus [8]): 8 µg/mL
MIC (Staphylococcus aureus [9]): 2 µg/mL
MIC (Staphylococcus aureus [10]): 2 µg/mL
MIC (Staphylococcus aureus [11]): 32 µg/mL
MIC (Staphylococcus aureus [12]): 2 µg/mL
MIC (Klebsiella pneumoniae [13]): 16 µg/mL
MIC (Klebsiella pneumoniae [14]): 16 µg/mL
MIC (Klebsiella pneumoniae [15]): 16 µg/mL
MIC (Klebsiella pneumoniae [16]): > 128 µg/mL
MIC (Klebsiella pneumoniae [17]): 32 µg/mL
MIC (Klebsiella pneumoniae [18]): 16 µg/mL
MIC (Klebsiella pneumoniae [19]): > 128 µg/mL
MIC (Klebsiella pneumoniae [20]): 8 µg/mL
MIC (Klebsiella pneumoniae [21]): 16 µg/mL
MIC (Klebsiella pneumoniae [22]): > 128 µg/mL
MIC (Klebsiella pneumoniae [23]): > 128 µg/mL
MIC (Klebsiella pneumoniae [24]): > 128 µg/mL
MIC (Escherichia coli [25]): 16 µg/mL
MIC (Escherichia coli [26]): 16 µg/mL
MIC (Escherichia coli [27]): 2 µg/mL
MIC (Escherichia coli [28]): 8 µg/mL
MIC (Escherichia coli [29]): 1 µg/mL
MIC (Escherichia coli [30]): 16 µg/mL
MIC (Escherichia coli [31]): 8 µg/mL
MIC (Escherichia coli [32]): 8 µg/mL
MIC (Escherichia coli [33]): 16 µg/mL
MIC (Escherichia coli [34]): 128 µg/mL
MIC (Escherichia coli [35]): 16 µg/mL
MIC (Escherichia coli [36]): 1 µg/mL
Activity (Staphylococcus aureus [37]): Active
Activity (Escherichia coli [38]): Active
Activity (Staphylococcus aureus [39]): Active
Activity (Escherichia coli [40]): Active
